The IC50 is the concentration that gives 50% inhibition. Usually inhibition stands for the drop in the measured response relative to a control, in per cent. What is called Ki is a dissociation constant, usually derived from enzyme kinetics or from competition with a known ligand. Read a high Ki as lower affinity.

The text below walks through data of ChEMBL document CHEMBL1799944, “New 2-heterocyclyl-imidazo[2,1-i]purin-5-one derivatives as potent and selective human A3 adenosine receptor antagonists” (J Med Chem, 2011).

SMILES strings stand for the structures.

Experiment [1] has as its target T1, Adenosine receptor A3 (Homo sapiens, UniProt P0DMS8).
T1 sequence (P0DMS8 whole entry): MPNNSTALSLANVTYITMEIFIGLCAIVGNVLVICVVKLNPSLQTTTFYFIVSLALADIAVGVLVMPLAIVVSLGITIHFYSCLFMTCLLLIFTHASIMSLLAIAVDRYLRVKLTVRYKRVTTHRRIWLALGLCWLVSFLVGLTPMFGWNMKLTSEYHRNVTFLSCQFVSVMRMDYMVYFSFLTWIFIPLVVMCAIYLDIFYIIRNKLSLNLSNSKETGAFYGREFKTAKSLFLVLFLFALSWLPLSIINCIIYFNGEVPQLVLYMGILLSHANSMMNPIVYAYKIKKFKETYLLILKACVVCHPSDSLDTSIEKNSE
As to the kind of experiment: Antagonist activity human adenosine A3 receptor expressed in CHO cells assessed as blockade of Cl-IB-MECA-mediated inhibition of forskolin-stimulated [3H]cAMP accumulation after 150 mins by scintillation counter. In kind it is functional, cell-based. Summed up:
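hA3-expressing CHO cells (1 x 10^6 cells/assay), preincubated 10 min at 37 °C in saline buffer pH 7.4 with adenosine deaminase 2 IU/mL and Ro 20-1724. Antagonism of 100 nM Cl-IB-MECA inhibition of cAMP in presence of 1 μM forskolin. Stopped with cold TCA. cAMP by [3H]cAMP competition protein binding (4 °C, 150 min), scintillation counting. IC50 from sigmoid nonlinear regression, mean ± SEM.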
On the technique in general: Changes in cAMP serve as a functional read-out for many G protein-coupled receptors.

Experiment [2] addresses T2, Adenosine receptor A2b (Homo sapiens) (UniProt P29275).
T2 sequence (whole entry): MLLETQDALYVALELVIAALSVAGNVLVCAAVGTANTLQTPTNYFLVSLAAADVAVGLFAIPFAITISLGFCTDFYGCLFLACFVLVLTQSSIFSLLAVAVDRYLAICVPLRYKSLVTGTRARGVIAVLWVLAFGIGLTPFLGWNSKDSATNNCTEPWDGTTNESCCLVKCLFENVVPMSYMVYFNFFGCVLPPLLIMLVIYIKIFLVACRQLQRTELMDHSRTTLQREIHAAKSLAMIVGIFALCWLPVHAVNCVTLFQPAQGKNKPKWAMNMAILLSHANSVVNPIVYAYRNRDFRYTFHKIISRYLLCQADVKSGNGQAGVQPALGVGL
The experiment is described as follows: Antagonist activity human adenosine A2B receptor expressed in CHO cells assessed as inhibition of NECA-mediated [3H]cAMP accumulation at =<5000 nM after 150 mins by scintillation counter. In kind it is functional, cell-based. The gist of the method:
(§1)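 Intact CHO cells expressing hA2B (1 x 10^6 cells/assay), preincubated 10 min at 37 °C in saline buffer pH 7.4 with 2 IU/mL adenosine deaminase and Ro 20-1724. Antagonism of 100 nM NECA-stimulated cAMP rise. Stopped with cold 6% TCA, ether-extracted. cAMP measured by competition binding with [3H]cAMP and beef adrenal binding protein (4 °C, 150 min), charcoal separation, scintillation counting. IC50 by sigmoid nonlinear regression, mean ± SEM.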

Experiment [3] concerns the target T3, Adenosine receptor A2b (Homo sapiens, UniProt P29275).
T3 sequence (P29275 whole entry): T2 sequence (whole entry)
As to the kind of experiment: Antagonist activity human adenosine A2B receptor expressed in CHO cells assessed as inhibition of NECA-mediated [3H]cAMP accumulation after 150 mins by scintillation counter. In kind it is functional, cell-based. The gist of the method: as §1

Experiment [4] concerns the target T1, Adenosine receptor A3. The experiment is described as follows: Displacement of [3H]MRE 3008F20 from human adenosine A3 receptor expressed in CHO cells after 120 mins by scintillation spectrometry. In kind it is cell-based. Summed up: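 Membranes from hA3 CHO cells (50 μg protein/assay) in 50 mM Tris HCl, 10 mM MgCl2, 1 mM EDTA pH 7.4, adenosine deaminase-treated. Incubated with 1 nM [3H]MRE 3008F20 and 6-8 ligand concentrations, 120 min at 4 °C. Nonspecific defined with 1 μM MRE 3008F20 (~25% of total). GF/B filtration, three ice-cold washes, scintillation counting. Ki via Cheng-Prusoff; geometric mean, 95% confidence limits, n = 3-6.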
Background: In a radioligand displacement assay an active substance lowers the binding of a labelled ligand.

In experiment [5] the target is T4, Adenosine receptor A2a (Homo sapiens, UniProt P29274). As to the kind of experiment: Displacement of [3H]ZM 241385 from human adenosine A2A receptor expressed in CHO cells at <=5000 nM after 60 mins by scintillation spectrometry. Format: cell-based.
T4 sequence (P29274 whole entry): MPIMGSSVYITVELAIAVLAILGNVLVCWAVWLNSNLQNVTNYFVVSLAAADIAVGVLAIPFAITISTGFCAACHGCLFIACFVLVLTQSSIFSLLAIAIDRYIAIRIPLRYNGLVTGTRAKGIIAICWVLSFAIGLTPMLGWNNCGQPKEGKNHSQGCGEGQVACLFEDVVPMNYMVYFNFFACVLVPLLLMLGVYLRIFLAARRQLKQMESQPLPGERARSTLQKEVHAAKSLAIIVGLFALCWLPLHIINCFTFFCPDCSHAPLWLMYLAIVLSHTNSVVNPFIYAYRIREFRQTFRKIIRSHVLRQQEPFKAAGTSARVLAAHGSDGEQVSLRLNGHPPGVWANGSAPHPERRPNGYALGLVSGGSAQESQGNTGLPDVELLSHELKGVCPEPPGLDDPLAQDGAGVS
Experiment [6] concerns the target T4, Adenosine receptor A2a. The experiment is described as follows: Displacement of [3H]ZM 241385 from human adenosine A2A receptor expressed in CHO cells after 60 mins by scintillation spectrometry. In kind it is cell-based.
For experiment [7], the target named is T5, Adenosine receptor A1 (Homo sapiens, UniProt P30542).
T5 sequence (P30542 whole entry): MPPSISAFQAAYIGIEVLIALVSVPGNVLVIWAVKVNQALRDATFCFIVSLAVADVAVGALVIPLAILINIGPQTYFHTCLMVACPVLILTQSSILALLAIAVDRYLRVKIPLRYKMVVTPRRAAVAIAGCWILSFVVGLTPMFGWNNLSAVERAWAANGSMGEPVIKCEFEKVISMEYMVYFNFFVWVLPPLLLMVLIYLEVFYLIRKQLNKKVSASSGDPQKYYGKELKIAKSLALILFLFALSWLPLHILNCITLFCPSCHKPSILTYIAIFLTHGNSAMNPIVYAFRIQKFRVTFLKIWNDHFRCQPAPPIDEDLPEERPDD
The experiment is described as follows: Displacement of [3H]DPCPX from human adenosine A1 receptor expressed in CHO cells after 120 mins by scintillation spectrometry. In kind it is cell-based. Summed up: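 hA1 CHO membranes (50 μg protein/assay) in 50 mM Tris HCl pH 7.4, pretreated with adenosine deaminase 2 UI/mL for 30 min at 37 °C. Incubated with 1 nM [3H]DPCPX plus 6-8 ligand concentrations for 120 min at 25 °C. Nonspecific binding defined with 1 μM DPCPX. Ki from IC50 by Cheng-Prusoff; geometric means with 95% confidence limits.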

In experiment [8] the target is Adenosine receptors; A1 & A3 (Homo sapiens) (UniProt P30542+P0DMS8). As to the kind of experiment: Ratio of Ki for human adenosine A1 receptor to Ki for human adenosine A3 receptor.

For `C=CCN1C(=O)N2C[C@@H](C)N=C2c2[nH]c(-c3cc(C)nn3C)nc21`, the results for the IC50 in experiment [1] and in experiment [3] were 35.9 nM and > 5000 nM, respectively. The inhibition came out at 10% in experiment [2] and 1% in experiment [5]. The inhibition constant Ki in experiment [4] is 5.04 nM; in experiment [6], > 5000 nM; in experiment [7], 2510 nM.
In the case of `C=CCN1C(=O)N2C[C@H](C)N=C2c2[nH]c(-c3cc(C)nn3C)nc21`, the figures for the IC50 in experiment [1] and in experiment [3] were 40.9 nM and > 5000 nM, respectively. Further, the inhibition came out at 12% in experiment [2] and 4% in experiment [5]. Besides, the values for the Ki in experiment [4], in experiment [6] and in experiment [7] were 6.03 nM, > 5000 nM and 1960 nM, respectively.
For the molecule `CC[C@@H]1CN2C(=O)N(Cc3ccccc3)c3nc(-c4cc(C)nn4C)[nH]c3C2=N1`, the inhibition was found to be 10% in experiment [2] and 3% in experiment [5]. The 50% inhibitory concentration (IC50) in experiment [3] is > 5000 nM. Moreover, the values for the Ki in experiment [4], in experiment [6] and in experiment [7] were 12.6 nM, > 5000 nM and 803 nM, respectively.
Take `CC[C@H]1CN2C(=O)N(Cc3ccccc3)c3nc(-c4cc(C)nn4C)[nH]c3C2=N1`: the values for the inhibition in experiment [2] and in experiment [5] were 13% and 4%, respectively. In experiment [3], the 50% inhibitory concentration (IC50) was > 5000 nM. In addition, the inhibitory constant (Ki) in experiment [4] is 13.2 nM; in experiment [6], > 5000 nM; in experiment [7], 545 nM.
As to `C=CCN1C(=O)N2C[C@@H](CC)N=C2c2[nH]c(-c3cc(OC)nn3C)nc21`, the IC50 in experiment [1] was 23.4 nM; in experiment [3], > 5000 nM. Further, the inhibition in experiment [2] amounted to 21%; in experiment [5], 13%. Moreover, the figures for the Ki in experiment [4], in experiment [6] and in experiment [7] were 1.46 nM, > 5000 nM and 2520 nM, respectively.
As for `C=CCN1C(=O)N2C[C@H](CC)N=C2c2[nH]c(-c3cc(OC)nn3C)nc21`, the IC50 in experiment [1] is 10.5 nM; in experiment [3], > 5000 nM. The inhibition in experiment [2] was found to be 14%; in experiment [5], 15%. For the same molecule, the inhibitory constant (Ki) in experiment [4] is 2.37 nM; in experiment [6] it was > 5000 nM; in experiment [7] it was 1080 nM.
Consider `Cc1cc(-c2nc3c([nH]2)C2=NC(C)CN2C(=O)N3Cc2ccccc2)n(C)n1` (racemic), for which, in experiment [8], the Ratio Ki was > 290. The inhibition was found to be 8% in experiment [2] and 1% in experiment [5]. For the same molecule, the IC50 in experiment [3] is > 5000 nM. Also, the Ki was 17.2 nM in experiment [4], > 5000 nM in experiment [6] and > 5000 nM in experiment [7].
As to `CCC1CN2C(=O)N(Cc3ccccc3)c3nc(-c4cc(C)nn4C)[nH]c3C2=N1` (racemic), in experiment [8], the Ratio Ki is 60. Further, the results for the inhibition in experiment [2] and in experiment [5] were 20% and 5%, respectively. Also, the IC50 in experiment [3] was > 5000 nM. The Ki in experiment [4] was 10.3 nM; in experiment [6], > 5000 nM; in experiment [7] it was 615 nM.
For `C=CCN1C(=O)N2CC(CC)N=C2c2[nH]c(-c3cc(OCc4ccccc4)nn3C)nc21` (racemic), in experiment [8], the Ratio Ki was found to be 56. For the same molecule, the inhibition is 14% in experiment [2] and 5% in experiment [5]. Besides, the half-maximal inhibitory concentration (IC50) in experiment [3] is > 5000 nM. Further, the Ki in experiment [4] was 21.5 nM; in experiment [6], > 5000 nM; in experiment [7], 1200 nM.
As for `CC1CN2C(=O)N(Cc3ccccc3)c3nc(-c4cc(OCc5ccccc5)nn4C)[nH]c3C2=N1` (racemic), in experiment [8], the Ratio Ki amounted to 57. The inhibition in experiment [2] is 13%. In addition, in experiment [3], the half-maximal inhibitory concentration (IC50) is > 5000 nM. The Ki in experiment [4] is 44.8 nM; in experiment [6], 2010 nM; in experiment [7], 2560 nM.
As to `CCC1CN2C(=O)N(Cc3ccccc3)c3nc(-c4cc(OCc5ccccc5)nn4C)[nH]c3C2=N1` (racemic), in experiment [8], the Ratio Ki is 42. For the same molecule, the inhibition in experiment [2] amounted to 12%. Further, in experiment [3], the concentration for half-maximal inhibition (IC50) was > 5000 nM. Further, the Ki stood at 39.8 nM in experiment [4], 2130 nM in experiment [6] and 1680 nM in experiment [7].
In the case of `C=CCN1C(=O)N2CC(CC)N=C2c2[nH]c(-c3cc(OC)no3)nc21` (racemic), the half-inhibitory concentration (IC50) was 14.6 nM in experiment [1] and > 5000 nM in experiment [3]. For the same molecule, in experiment [2], the inhibition turned out to be 25%. The inhibitory constant (Ki) in experiment [4] was 1.93 nM; in experiment [6] it was 1520 nM; in experiment [7], 3020 nM.
